Data as given in ChEMBL document CHEMBL3259728, “Design, synthesis and biological evaluation of some novel substituted quinazolines as antitumor agents” (2014).

How the values were obtained:
Assay type in all cases: functional
SK-MEL-5 = assay: Growth inhibition of human SK-MEL-5 cells assessed as cell growth at 10^-7 M after 48 hrs by SRB assay; details: SK-MEL-5, 48 h, read-out: Activity
CAKI-1 = assay: Growth inhibition of human CAKI-1 cells assessed as cell growth at 10^-4 M after 48 hrs by SRB assay; details: CAKI-1, 48 h, read-out: Activity
Summary of the method: (§1)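 Five-dose NCI panel protocol. Each dose (10^-4 to 10^-8 M, 10-fold steps) was given as 48 h continuous exposure, and protein was measured by SRB staining. Percentage growth at each level is [(Ti−Tz)/(C−Tz)]×100, where Tz is time-zero absorbance and C is untreated control.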

[1] = Growth inhibition of human NCI-ADR-RES cells assessed as cell growth at 10^-8 M after 48 hrs by SRB assay; details: read-out: Activity
[2] = Growth inhibition of human UO31 cells assessed as cell growth at 10^-6 M after 48 hrs by SRB assay; details: UO-31, 48 h, read-out: Activity
SK-MEL-28 [3] = assay: Growth inhibition of human SK-MEL-28 cells assessed as cell growth at 10^-4 M after 48 hrs by SRB assay; details: SK-MEL-28, 48 h, read-out: Activity
MDA-MB-468 = assay: Growth inhibition of human MDA-MB-468 cells assessed as cell growth at 10^-5 M after 48 hrs by SRB assay; details: MDA-MB-468, 48 h, read-out: Activity
A498 = assay: Growth inhibition of human A498 cells assessed as cell growth at 10^-6 M after 48 hrs by SRB assay; details: A498, 48 h, read-out: Activity; summary of the method: as §1
SK-OV-3 [4] = assay: Growth inhibition of human SKOV3 cells assessed as cell growth at 10^-6 M after 48 hrs by SRB assay; details: SK-OV-3, 48 h, read-out: Activity
HT-29 = assay: Growth inhibition of human HT-29 cells assessed as cell growth at 10^-4 M after 48 hrs by SRB assay; details: HT-29, 48 h, read-out: Activity
SF-268 = assay: Growth inhibition of human SF268 cells assessed as cell growth at 10^-8 M after 48 hrs by SRB assay; details: SF-268, 48 h, read-out: Activity
[5] = Growth inhibition of human MOLT4 cells assessed as cell growth at 10^-8 M after 48 hrs by SRB assay; details: MOLT-4, 48 h, read-out: Activity
[6] = Growth inhibition of human BT549 cells assessed as cell growth at 10^-8 M after 48 hrs by SRB assay; details: BT-549, 48 h, read-out: Activity; summary of the method: as §1
NCI-H23 = assay: Growth inhibition of human NCI-H23 cells assessed as cell growth at 10^-8 M after 48 hrs by SRB assay; details: NCI-H23, 48 h, read-out: Activity
HOP-92 = assay: Cytotoxicity against human HOP92 cells after 48 hrs by SRB assay; details: HOP-92, 48 h
Summary of the method: (§2)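 NCI 60-cell-line panel of human tumour lines from nine cancer types. Continuous 48 h exposure at five 10-fold dilutions from 10^-4 to 10^-8 M, with 5-FU as positive control. SRB protein stain read spectrophotometrically at time zero, untreated control and each concentration. GI50, TGI and LC50 were derived from the [(Ti−Tz)/(C−Tz)]×100 growth relations, and out-of-range values are given as > or < the tested limits.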

T47D = assay: Growth inhibition of human T47D cells assessed as cell growth at 10^-8 M after 48 hrs by SRB assay; details: read-out: Activity
SK-MEL-28 [7] = assay: Growth inhibition of human SK-MEL-28 cells assessed as cell growth at 10^-8 M after 48 hrs by SRB assay; details: SK-MEL-28, 48 h, read-out: Activity
SK-OV-3 [8] = assay: Growth inhibition of human SKOV3 cells assessed as cell growth at 10^-4 M after 48 hrs by SRB assay; details: SK-OV-3, 48 h, read-out: Activity
[9] = Growth inhibition of human UACC257 cells assessed as cell growth at 10^-8 M after 48 hrs by SRB assay; details: UACC-257, 48 h, read-out: Activity
[10] = Growth inhibition of human SF539 cells assessed as cell growth at 10^-5 M after 48 hrs by SRB assay; details: SF-539, 48 h, read-out: Activity
M14 = assay: Growth inhibition of human M14 cells assessed as cell growth at 10^-4 M after 48 hrs by SRB assay; details: M14, 48 h, read-out: Activity
SR = assay: Cytotoxicity against human SR cells after 48 hrs by SRB assay; summary of the method: as §2
NCI-H226 = assay: Growth inhibition of human NCI-H226 cells assessed as cell growth at 10^-8 M after 48 hrs by SRB assay; details: NCI-H226, 48 h, read-out: Activity
SW-620 = assay: Growth inhibition of human SW620 cells assessed as cell growth at 10^-8 M after 48 hrs by SRB assay; details: SW-620, 48 h, read-out: Activity
HCT-116 = assay: Growth inhibition of human HCT116 cells assessed as cell growth at 10^-7 M after 48 hrs by SRB assay; details: HCT-116, 48 h, read-out: Activity
[11] = Cytotoxicity against human UO31 cells after 48 hrs by SRB assay; details: UO-31, 48 h
Summary of the method: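 NCI 60-cell-line panel, 48 h continuous exposure to five 10-fold dilutions from 10^-4 to 10^-8 M. SRB protein staining was read spectrophotometrically, with time-zero, untreated-control and treated absorbances. GI50, TGI and LC50 were derived from the percentage-growth formulas. Values outside the tested range are expressed as more or less than the maximum or minimum concentration.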

[12] = Growth inhibition of human RXF393 cells assessed as cell growth at 10^-6 M after 48 hrs by SRB assay; details: RXF 393, 48 h, read-out: Activity
[13] = Growth inhibition of human SF295 cells assessed as cell growth at 10^-7 M after 48 hrs by SRB assay; details: SF-295, 48 h, read-out: Activity
SK-MEL-28 [14] = assay: Growth inhibition of human SK-MEL-28 cells assessed as cell growth at 10^-5 M after 48 hrs by SRB assay; details: SK-MEL-28, 48 h, read-out: Activity
HOP-62 = assay: Growth inhibition of human HOP62 cells assessed as cell growth at 10^-8 M after 48 hrs by SRB assay; details: HOP-62, 48 h, read-out: Activity
[15] = read-out: LC50 (the source's name)
[16] = read-out: pLC50 (the source's name) (converted)

Cc1ccc(-c2nc3ccc(Cl)cc3c(=O)n2/N=C/c2ccccc2)cc1 showed a growth at 0.1 µM (SK-MEL-5) of 92%, a growth at 100 µM (CAKI-1) of 32% and a growth at 0.01 µM [1] of 98%. For the same molecule, the growth at 1 µM [2] was 60%, the growth at 100 µM (SK-MEL-28 [3]) was 27% and the growth at 10 µM (MDA-MB-468) was 65%. It also gave a growth at 1 µM (A498) of 85%, a growth at 1 µM (SK-OV-3 [4]) of 93% and a growth at 100 µM (HT-29) of 45%. The growth at 0.01 µM (SF-268) was 91%, the growth at 0.01 µM [5] was 103% and the growth at 0.01 µM [6] was 100%. For the same molecule, the growth at 0.01 µM (NCI-H23) was 98%, the GI50 (HOP-92; read-out: GI50) was 6.74 µM and the CC50 (HOP-92; [15]) was over 100 µM. The TGI (HOP-92; read-out: TGI) was over 100 µM, the GI50 (HOP-92; read-out: pGI50 (converted)) was 6.76 µM and the CC50 (HOP-92; [16]) was over 100 µM. The TGI (HOP-92; read-out: pTGI) was over 100 µM, the growth at 0.01 µM (T47D) was 89% and the growth at 0.01 µM (SK-MEL-28 [7]) was 102%. The growth at 100 µM (SK-OV-3 [8]) was -37%, the growth at 0.01 µM [9] was 100% and the growth at 10 µM [10] was 73%. For the same molecule, the growth at 100 µM (M14) was 47%, the GI50 (SR; read-out: GI50) was over 100 µM and the CC50 (SR; [15]) was over 100 µM. It also gave a TGI (SR; read-out: TGI) of over 100 µM, a GI50 (SR; read-out: pGI50 (converted)) of over 100 µM and a CC50 (SR; [16]) of over 100 µM. It also gave a TGI (SR; read-out: pTGI) of over 100 µM, a growth at 0.01 µM (NCI-H226) of 91% and a growth at 0.01 µM (SW-620) of 96%. The growth at 0.1 µM (HCT-116) was 96%, the GI50 ([11]; read-out: GI50) was 3.66 µM and the CC50 [11, 15] was over 100 µM. The TGI ([11]; read-out: TGI) was over 100 µM, the GI50 ([11]; read-out: pGI50 (converted)) was 3.63 µM and the CC50 [11, 16] was over 100 µM. It also gave a TGI ([11]; read-out: pTGI) of over 100 µM, a growth at 1 µM [12] of 90% and a growth at 0.1 µM [13] of 80%. For the same molecule, the growth at 10 µM (SK-MEL-28 [14]) was 60% and the growth at 0.01 µM (HOP-62) was 97%.
